Assay results reported in ChEMBL document CHEMBL4725317 (Bioorg Med Chem Lett, 2020).
One block for each compound: values may come before it.

Tests used:
[1] = biological target: T1, Sodium/glucose cotransporter 1 (Homo sapiens) (UniProt P13866); test: Inhibition of human SGLT1 expressed in CHO cells assessed as reduction in [14C]-methyl-alpha -D-glucopyranoside accumulation at 0.3 uM relative to control; assay type: cell-based
T1 sequence (whole entry): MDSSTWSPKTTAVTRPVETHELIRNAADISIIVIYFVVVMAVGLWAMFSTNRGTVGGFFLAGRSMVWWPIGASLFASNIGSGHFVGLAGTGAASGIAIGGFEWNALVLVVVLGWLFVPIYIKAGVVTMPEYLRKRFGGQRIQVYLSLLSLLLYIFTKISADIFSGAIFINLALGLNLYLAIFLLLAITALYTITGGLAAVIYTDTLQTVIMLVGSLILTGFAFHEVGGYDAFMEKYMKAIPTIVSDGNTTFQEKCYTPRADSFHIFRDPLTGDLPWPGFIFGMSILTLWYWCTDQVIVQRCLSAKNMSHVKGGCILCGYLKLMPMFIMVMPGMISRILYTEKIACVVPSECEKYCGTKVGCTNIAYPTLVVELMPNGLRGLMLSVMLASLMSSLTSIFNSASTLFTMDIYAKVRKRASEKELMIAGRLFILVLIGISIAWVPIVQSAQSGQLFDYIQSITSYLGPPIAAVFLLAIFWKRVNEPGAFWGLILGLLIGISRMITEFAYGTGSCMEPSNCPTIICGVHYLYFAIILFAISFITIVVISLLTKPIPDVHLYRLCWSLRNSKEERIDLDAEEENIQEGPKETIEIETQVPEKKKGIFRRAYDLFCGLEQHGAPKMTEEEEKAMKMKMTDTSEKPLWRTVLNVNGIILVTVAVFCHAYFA
Outline: (§1)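 CHO cells expressing human SGLT1 or SGLT2; inhibition of [14C]methyl D-glucopyranoside (AMG) accumulation measured with test compound at 0.3 μM.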

[2] = biological target: T2, Sodium/glucose cotransporter 2 (Homo sapiens) (UniProt P31639); test: Inhibition of human SGLT2 expressed in CHO cells assessed as reduction in [14C]-methyl-alpha -D-glucopyranoside accumulation at 0.3 uM relative to control; assay type: cell-based; outline: as §1
T2 sequence (whole entry): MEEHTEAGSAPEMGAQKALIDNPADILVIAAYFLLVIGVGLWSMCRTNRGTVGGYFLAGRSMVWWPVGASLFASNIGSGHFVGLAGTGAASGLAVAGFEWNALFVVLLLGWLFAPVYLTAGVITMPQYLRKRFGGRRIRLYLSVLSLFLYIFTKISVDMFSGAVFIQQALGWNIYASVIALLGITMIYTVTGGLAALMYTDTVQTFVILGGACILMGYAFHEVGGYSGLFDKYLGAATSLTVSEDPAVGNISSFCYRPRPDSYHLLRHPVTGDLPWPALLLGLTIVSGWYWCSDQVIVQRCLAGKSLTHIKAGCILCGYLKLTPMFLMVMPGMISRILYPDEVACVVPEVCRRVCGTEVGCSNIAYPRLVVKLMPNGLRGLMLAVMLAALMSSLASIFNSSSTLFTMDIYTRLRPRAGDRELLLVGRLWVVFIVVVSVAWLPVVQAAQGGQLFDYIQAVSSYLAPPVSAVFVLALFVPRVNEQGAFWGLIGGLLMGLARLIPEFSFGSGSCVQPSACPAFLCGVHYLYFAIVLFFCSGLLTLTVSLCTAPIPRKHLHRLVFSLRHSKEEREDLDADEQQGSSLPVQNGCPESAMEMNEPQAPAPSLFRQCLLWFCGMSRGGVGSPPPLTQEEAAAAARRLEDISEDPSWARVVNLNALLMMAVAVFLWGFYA

[3] = Stability of compound in human liver microsomes assessed as parent compound remaining at 1 uM measured at 10 mins in presence of NADPH; assay type: ADME, Microsome; details: for remaining at 10 min, 1 µM: liver microsomes, read-out: Stabilty
Outline: (§2)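 Test compound at 1 μM with human, mouse or rat liver microsomes (0.5 mg/ml protein) plus NADPH cofactor; final solvents 0.01% DMSO, 0.05% acetonitrile; percent parent remaining at 10 min. Verapamil, cerivastatin and warfarin as positive controls. SD given when multiple batches were tested.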

[4] = Stability of compound in mouse liver microsomes assessed as parent compound remaining at 1 uM measured at 10 mins in presence of NADPH; assay type: ADME, Microsome; details: read-out: Stabilty; outline: as §2
[5] = Stability of compound in rat liver microsomes assessed as parent compound remaining at 1 uM measured at 10 mins in presence of NADPH; assay type: ADME, Microsome; details: for remaining at 10 min, 1 µM: liver microsomes, read-out: Stabilty; outline: as §2
[6] = Clearance in Sprague-Dawley rat at 2 mg/kg, iv or 10 mg/kg, po; assay type: ADME, organism-based; details: in vivo
Outline: (§3)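 Male Sprague Dawley rats dosed 2 mg/kg IV (vehicle 20% HPbCD) or 10 mg/kg PO (vehicle 0.5% Methocel); pharmacokinetic parameters derived from plasma exposure.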

[7] = Volume of distribution at steady state in Sprague-Dawley rat at 2 mg/kg, iv or 10 mg/kg, po; assay type: ADME, organism-based; details: in vivo, read-out: Vdss; outline: as §3
[8] = Half life in Sprague-Dawley rat at 2 mg/kg, iv; assay type: ADME, organism-based; details: in vivo; outline: as §3
[9] = Cmax in Sprague-Dawley rat at 2 mg/kg, iv or 10 mg/kg, po; assay type: ADME, organism-based; set-up: dose 10 mg/kg; details: in vivo; outline: as §3
[10] = Tmax in Sprague-Dawley rat at 2 mg/kg, iv or 10 mg/kg, po; assay type: ADME, organism-based; details: in vivo; outline: as §3
[11] = Oral bioavailability in Sprague-Dawley rat at 10 mg/kg; assay type: ADME, organism-based; details: in vivo; outline: as §3
[12] = Half life in human liver microsomes at 1 uM measured at 10 mins in presence of NADPH; assay type: ADME, Microsome
[13] = AUC (0 to infinity) in Sprague-Dawley rat at 2 mg/kg, iv or 10 mg/kg, po; assay type: ADME, organism-based; set-up: dose 10 mg/kg; details: in vivo; outline: as §3
[14] = test system: Rattus norvegicus; test: Hypoglycemic activity in overnight fasted Sprague-Dawley rat assessed as percent reduction in blood glucose AUC at 1 mg/kg, po measured after 4 hrs post glucose challenge by OGTT relative to control; assay type: functional; set-up: scale not given: the % may be the effect or the level left
Outline: (§4)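 Overnight-fasted SD rats dosed orally at 1 or 10 mg/kg in 0.5% Methocel (vehicle controls) 60 min before oral glucose challenge. […] N=8 per group; mean ± SEM; one-way ANOVA-Dunnett.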

[15] = test system: Rattus norvegicus; test: Hypoglycemic activity in overnight fasted Sprague-Dawley rat assessed as percent reduction in blood glucose AUC at 10 mg/kg, po measured after 4 hrs post glucose challenge by OGTT relative to control; assay type: functional; set-up: scale not given: the % may be the effect or the level left; outline: as §4
[16] = In vivo inhibition of SGLT1 in overnight fasted Sprague-Dawley rat assessed as amount of urinary glucose excretion assessed per 4 hrs at 1 mg/kg, po; assay type: functional; outline: as §4
[17] = In vivo inhibition of SGLT2 in overnight fasted Sprague-Dawley rat assessed as amount of urinary glucose excretion assessed per 4 hrs at 10 mg/kg, po; assay type: functional; outline: as §4

Compound: C[C@]1(F)[C@H](O)[C@@H](O)[C@H](c2cc(Cc3cc4ccccc4s3)c(Cl)cc2O)O[C@@H]1CO
remaining at 10 min, 1 µM [3]: 89% | remaining at 10 min, 1 µM [4]: 105% | remaining at 10 min, 1 µM [5]: 15%

Compound: COc1cc(Cl)c(Cc2cc3ccccc3s2)cc1[C@@H]1O[C@H](CO)C(F)(F)[C@H](O)[C@H]1O
remaining at 10 min, 1 µM [3]: 65% | remaining at 10 min, 1 µM [4]: 37% | Stabilty ([5]; microsomes, 10 min, 1 µM): 123%

Compound: COc1cc(OC)c([C@@H]2O[C@H](CO)[C@@](C)(F)[C@H](O)[C@H]2O)cc1Cc1ccc2c(c1)OCCO2
inhibition [1]: 25% | inhibition [2]: 59%

Compound: OC[C@H]1O[C@@H](c2cc(Cc3cc4ccccc4s3)c(Cl)cc2O)[C@H](O)[C@@H](O)C1(F)F
Stabilty ([3]; microsomes, 10 min, 1 µM): 120% | t1/2 [12]: > 180 min | remaining at 10 min, 1 µM [4]: 106% | remaining at 10 min, 1 µM [5]: 94% | clearance [6]: 3.92 mL/min/kg | Vd [7]: 0.91 L/kg | half-life [8]: 223 min | AUC(0-inf) [13]: 18600 ng·h/mL | Cmax [9]: 5240 ng/mL | Tmax [10]: 18.6 min | bioavailability [11]: 46.8% | Activity [14]: 16% | Activity [15]: 41.4% | Activity [16]: 0.001 g | Activity [17]: 0.005 g

The next lines start with the values.

inhibition [1]: 31% | inhibition [2]: 67%
Compound: COc1cc(O)c([C@@H]2O[C@H](CO)[C@@](C)(F)[C@H](O)[C@H]2O)cc1Cc1ccc2c(c1)CCCO2

remaining at 10 min, 1 µM [3]: 103% | remaining at 10 min, 1 µM [4]: 98% | remaining at 10 min, 1 µM [5]: 101% | clearance [6]: 72 mL/min/kg | Vd [7]: 2.41 L/kg | half-life [8]: 91.2 min | Cmax [9]: 274 ng/mL | Tmax [10]: 15 min | bioavailability [11]: 21.8%
Compound: COc1cc(O)c([C@@H]2O[C@H](CO)[C@@](C)(F)[C@H](O)[C@H]2O)cc1Cc1ccc2c(c1)OCCO2

remaining at 10 min, 1 µM [3]: 100% | remaining at 10 min, 1 µM [4]: 91% | remaining at 10 min, 1 µM [5]: 70%
Compound: COc1cc(O)c([C@@H]2O[C@H](CO)C(F)(F)[C@H](O)[C@H]2O)cc1Cc1ccc2c(c1)CCO2
